Experimental data published in ChEMBL document CHEMBL1165858, “Synthesis and biological evaluation of beta-chloro vinyl chalcones as inhibitors of TNF-alpha and IL-6 with antimicrobial activity” (Eur J Med Chem, 2010).
In brackets after ≈: the same amount, converted by molar mass. Activity calls are given as the source filed them. The calls are words filed in the database; no cut-off is given here.

How the values were obtained:
Klebsiella pneumoniae = assay: Antibacterial activity against Klebsiella pneumoniae NCIM 5082 after 24 hrs by disc diffusion method; format: functional; conditions: for MIC: Klebsiella pneumoniae, NCIM 5082, 24 h
Outline: (§1)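 Paper disc diffusion (6.25 mm Whatman no.1 discs, dry-heat sterilized at 140 °C for 1 h) loaded with compounds at different concentrations in DMSO. Discs were placed in triplicate on nutrient agar seeded with fresh bacterial culture and incubated at 37 °C for 24 h, with solvent and growth controls. Zones of inhibition (mm) and MIC, the concentration completely inhibiting growth, were recorded.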

Proteus vulgaris [1] = assay: Antibacterial activity against Proteus vulgaris NCIM 2813 at > 100 […] after 24 hrs by disc diffusion method; format: functional, organism-based
Aspergillus fumigatus = assay: Antibacterial activity against Aspergillus fumigatus NCIM 902 after 72 hrs by disc diffusion method; format: functional
Outline: (§2)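 Agar disc diffusion against fungi. Fungi were maintained on potato dextrose agar at (25 ± 2) °C for five days before use. Compounds were dissolved in DMSO (10 mg/mL initial solutions) and loaded on discs placed on freshly seeded plates alongside a solvent control disc. Plates were held at 4 °C for 24 h for diffusion, then incubated at 37 ± 5 °C for 72 h. Zones of inhibition (mm) and MICs were recorded.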

Aspergillus niger [2] = assay: Antibacterial activity against Aspergillus niger NCIM 545 at > 100 […] after 72 hrs by disc diffusion method; format: functional, organism-based
Trichoderma viride = assay: Antibacterial activity against Trichoderma viride TT after 72 hrs by disc diffusion method; format: functional; outline: as §2
Candida albicans = assay: Antibacterial activity against Candida albicans NCIM 3100 at > 100 […] after 72 hrs by disc diffusion method; format: functional, organism-based
Penicillium chrysogenum [3] = assay: Antibacterial activity against Penicillium chrysogenum NCIM 707 after 72 hrs by disc diffusion method; format: functional; conditions: for MIC: Penicillium chrysogenum, NCIM 707, 72 h; outline: as §2
THP-1 [4] = assay: Antiinflammatory activity in human THP1 cells assessed as inhibition of LPS-induced TNFalpha secretion at 10 uM treated 30 mins before LPS challenge measured after 24 hrs by ELISA relative to control; format: functional
Outline: (§3)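 THP-1 cells were grown in RPMI 1640 with 10% FBS and penicillin/streptomycin, then differentiated with PMA. Compound or vehicle (0.5% DMSO) was added for 30 min at 37 °C, followed by LPS (E. coli 0127:B8, final 1 µg/mL). After 24 h at 37 °C in 5% CO2, TNF-α and IL-6 in the supernatants were quantified by ELISA. Values are the mean of n = 2.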

THP-1 [5] = assay: Antiinflammatory activity in human THP1 cells assessed as inhibition of LPS-induced IL-6 secretion at 10 uM treated 30 mins before LPS challenge measured after 24 hrs by ELISA relative to control; format: functional; outline: as §3
[6] = Cytotoxicity against […] at 10 uM; format: cell-based
Bacillus subtilis [7] = assay: Antibacterial activity against Bacillus subtilis NCIM 2546 at > 100 […] after 24 hrs by disc diffusion method; format: functional, organism-based
Escherichia coli [8] = assay: Antibacterial activity against Escherichia coli NCIM 2065 at > 100 […] after 24 hrs by disc diffusion method; format: functional, organism-based
Staphylococcus aureus = assay: Antibacterial activity against Staphylococcus aureus NCIM 2120 after 24 hrs by disc diffusion method; format: functional; conditions: for MIC: Staphylococcus aureus, NCIM 2120, 24 h; outline: as §1
Proteus vulgaris [9] = assay: Antibacterial activity against Proteus vulgaris NCIM 2813 after 24 hrs by disc diffusion method; format: functional; conditions: for MIC: Proteus vulgaris, NCIM 2813, 24 h; outline: as §1
Bacillus subtilis [10] = assay: Antibacterial activity against Bacillus subtilis NCIM 2546 after 24 hrs by disc diffusion method; format: functional; conditions: for MIC: Bacillus subtilis, NCIM 2546, 24 h; outline: as §1
Penicillium chrysogenum [11] = assay: Antibacterial activity against Penicillium chrysogenum NCIM 707 at > 100 […] after 72 hrs by disc diffusion method; format: functional, organism-based
Escherichia coli [12] = assay: Antibacterial activity against Escherichia coli NCIM 2065 after 24 hrs by disc diffusion method; format: functional; conditions: for MIC: Escherichia coli, NCIM 2065, 24 h; outline: as §1
Aspergillus niger [13] = assay: Antibacterial activity against Aspergillus niger NCIM 545 after 72 hrs by disc diffusion method; format: functional; outline: as §2

Compound	inhibition zone (IZ) (Klebsiella pneumoniae) [mm]	inhibition zone (IZ) (Aspergillus fumigatus) [mm]	inhibition zone (IZ) (Trichoderma viride) [mm]	MIC (Candida albicans)	inhibition at 10 µM (THP-1 [4]) [%]	inhibition at 10 µM (THP-1 [5]) [%]	Activity [6]	inhibition zone (IZ) (Staphylococcus aureus) [mm]	MIC (Staphylococcus aureus) [µg/mL]	inhibition zone (IZ) (Proteus vulgaris [9]) [mm]	inhibition zone (IZ) (Bacillus subtilis [10]) [mm]	MIC (Klebsiella pneumoniae) [µg/mL]	MIC (Proteus vulgaris [9]) [µg/mL]	MIC (Bacillus subtilis [10]) [µg/mL]	inhibition zone (IZ) (Escherichia coli [12]) [mm]	other results
COc1ccc(/C(Cl)=C/C=C/C(=O)c2c(O)cc(OC)cc2OC)c(OC)c1	13	10	10	inactive	0	33	Non-toxic	14	50 (≈ 124 µM)	–	–	–	–	–	–	MIC (Proteus vulgaris [1]): inactive; MIC (Aspergillus niger [2]): inactive; inhibition zone (IZ) (Penicillium chrysogenum [3]): 14 mm; MIC (Penicillium chrysogenum [3]): 50 µg/mL (≈ 124 µM); MIC (Bacillus subtilis [7]): inactive; MIC (Escherichia coli [8]): inactive
GENTAMICIN [listing 1 of 2 here]	22	–	–	–	–	–	–	–	–	18	24	–	–	–	–	–
C[C@@H]1C[C@H]2[C@@H]3CCC4=CC(=O)C=C[C@]4(C)[C@@]3(F)[C@@H](O)C[C@]2(C)[C@@]1(O)C(=O)CO [DEXAMETHASONE]	–	–	–	–	69	90	Non-toxic	–	–	–	–	–	–	–	–	–
COc1cc(O)c(C(=O)/C=C/C=C(\Cl)c2ccc(C)cc2)c(OC)c1	18	10	13	inactive	17	36	Non-toxic	16	50 (≈ 139 µM)	19	15	25 (≈ 69.7 µM)	25 (≈ 69.7 µM)	50 (≈ 139 µM)	12	MIC (Aspergillus niger [2]): inactive; MIC (Penicillium chrysogenum [11]): inactive
COc1cc(O)c(C(=O)/C=C/C=C(\Cl)c2ccccc2Cl)c(OC)c1	18	14	14	inactive	17	43	Non-toxic	16	50 (≈ 132 µM)	20	16	25 (≈ 65.9 µM)	25 (≈ 65.9 µM)	50 (≈ 132 µM)	14	MIC (Aspergillus fumigatus; Aspergillus fumigatus, NCIM 902, 72 h): 50 µg/mL (≈ 132 µM); inhibition zone (IZ) (Aspergillus niger [13]): 16 mm; MIC (Aspergillus niger [13]; Aspergillus niger, NCIM 545, 72 h): 50 µg/mL (≈ 132 µM); MIC (Trichoderma viride; Trichoderma viride, TT, 72 h): 50 µg/mL (≈ 132 µM); inhibition zone (IZ) (Penicillium chrysogenum [3]): 16 mm; MIC (Penicillium chrysogenum [3]): 50 µg/mL (≈ 132 µM); MIC (Escherichia coli [12]): 50 µg/mL (≈ 132 µM)
CC1(C)S[C@@H]2[C@H](NC(=O)Cc3ccccc3)C(=O)N2[C@H]1C(=O)O [PENICILLIN G]	21	–	–	–	–	–	Non-toxic	20	25 (≈ 74.8 µM)	22	22	25 (≈ 74.8 µM)	25 (≈ 74.8 µM)	25 (≈ 74.8 µM)	18	MIC (Escherichia coli [12]): 25 µg/mL (≈ 74.8 µM)
GENTAMICIN [listing 2 of 2 here]	–	–	–	–	–	–	Non-toxic	–	–	–	–	–	–	–	–	–
